Results from ChEMBL document CHEMBL1157072 (Bioorg Med Chem, 2010).
Converted amounts (≈) assume the structure as drawn. The source made the active and inactive calls. The rule behind the calls is not given here.

Assays:
[1] = Dissociation constant, pKa of the compound; type: physicochemical
[2] = tested on: Staphylococcus aureus; assay: Antibacterial activity against Staphylococcus aureus NCTC 8325 carrying shuttle vector pMC-SK after 16 to 20 hrs by broth microdilution method; type: functional
Method in brief: (§1)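 Broth microdilution in cation-adjusted Mueller Hinton broth. Compounds were serially diluted twofold in DMSO at 50-fold final strength (2% DMSO final). The inoculum was 1 × 10^4 cells per well. Plates were incubated at 37 °C for 16–20 h, and growth was read as absorbance at 600 nm.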

[3] = tested on: Staphylococcus aureus; assay: Antibacterial activity against Staphylococcus aureus NCTC 8325 carrying shuttle vector pMC-SK with mepR gene after 16 to 20 hrs by broth microdilution method; type: functional; method in brief: as §1
[4] = tested on: Staphylococcus aureus; assay: Antibacterial activity against MBX-1090-resistant Staphylococcus aureus isolate d20A1 carrying shuttle vector pMC-SK after 16 to 20 hrs by broth microdilution method; type: functional; method in brief: as §1
[5] = tested on: Staphylococcus aureus; assay: Antibacterial activity against MBX-1090-resistant Staphylococcus aureus isolate d20A1 carrying shuttle vector pMC-SK with mepR gene after 16 to 20 hrs by broth microdilution method; type: functional; method in brief: as §1
[6] = tested on: Staphylococcus aureus; assay: Antibacterial activity against Staphylococcus aureus NCTC 8325 after 16 to 20 hrs by broth microdilution method; type: functional; method in brief: as §1
[7] = tested on: Staphylococcus aureus; assay: Antibacterial activity against Staphylococcus aureus NCTC 8325 after 16 to 20 hrs by broth microdilution method in presence of efflux pump inhibitor reserpine; type: functional
Method in brief: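 Broth microdilution in cation-adjusted MHB with reserpine at 20 µg/ml final in the medium as efflux inhibitor. Twofold DMSO dilutions were made (2% DMSO final) with 1 × 10^4 cells per well. Incubation was 37 °C for 16–20 h, with growth read at 600 nm.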

[8] = tested on: Staphylococcus aureus; assay: Antibacterial activity against Staphylococcus aureus NCTC 8325 harboring genetic deletion of mepR gene after 16 to 20 hrs by broth microdilution method; type: functional; method in brief: as §1
[9] = tested on: Staphylococcus aureus; assay: Antibacterial activity against Staphylococcus aureus NCTC 8325 harboring genetic deletion of mepRA gene after 16 to 20 hrs by broth microdilution method; type: functional; method in brief: as §1
[10] = tested on: Staphylococcus aureus; assay: Antibacterial activity against Staphylococcus aureus NCTC 8325 carrying expression vector pG154 after 16 to 20 hrs by broth microdilution method; type: functional; method in brief: as §1
[11] = tested on: Staphylococcus aureus; assay: Antibacterial activity against Staphylococcus aureus NCTC 8325 carrying expression vector pG154 after 16 to 20 hrs by broth microdilution method in presence of anhydrous tetracycline; type: functional
Method in brief: (§2)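 Broth microdilution in cation-adjusted MHB containing anhydrous tetracycline at 100 ng/ml final to induce the pG154 expression vector. Twofold DMSO compound dilutions were used (2% DMSO final) with 1 × 10^4 cells per well. Incubation was 37 °C for 16–20 h, and absorbance was read at 600 nm.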

[12] = tested on: Staphylococcus aureus; assay: Antibacterial activity against Staphylococcus aureus NCTC 8325 carrying expression vector pG154 with mepA gene after 16 to 20 hrs by broth microdilution method; type: functional; method in brief: as §1
[13] = tested on: Staphylococcus aureus; assay: Antibacterial activity against Staphylococcus aureus NCTC 8325 carrying expression vector pG154 with mepA gene after 16 to 20 hrs by broth microdilution method in presence of anhydrous tetracycline; type: functional; method in brief: as §2
[14] = tested on: Staphylococcus aureus; assay: Antibacterial activity against Staphylococcus aureus NCTC 8325 harboring genetic deletion of mepRA gene and carrying expression vector pG154 after 16 to 20 hrs by broth microdilution method; type: functional; method in brief: as §1
[15] = tested on: Staphylococcus aureus; assay: Antibacterial activity against Staphylococcus aureus NCTC 8325 harboring genetic deletion of mepRA gene and carrying expression vector pG154 after 16 to 20 hrs by broth microdilution method in presence of anhydrous tetracycline; type: functional; method in brief: as §2
[16] = tested on: Staphylococcus aureus; assay: Antibacterial activity against Staphylococcus aureus NCTC 8325 harboring genetic deletion of mepRA gene and carrying expression vector pG154 with mepA gene after 16 to 20 hrs by broth microdilution method; type: functional; method in brief: as §1
[17] = tested on: Staphylococcus aureus; assay: Antibacterial activity against Staphylococcus aureus NCTC 8325 harboring genetic deletion of mepRA gene and carrying expression vector pG154 with mepA gene after 16 to 20 hrs by broth microdilution method in presence of anhydrous tetracycline; type: functional; method in brief: as §2
[18] = Selectivity ratio of MIC for MBX-1090-resistant Staphylococcus aureus isolate d20A1 to MIC for Staphylococcus aureus NCTC 8325; type: functional
Method in brief: (§3)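 Ratio of resistant-mutant MIC to NCTC 8325 MIC. Both MICs came from broth microdilution in cation-adjusted MHB with 2% DMSO final and 1 × 10^4 cells per well, incubated at 37 °C for 16–20 h and read at 600 nm.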

[19] = Selectivity ratio of MIC for MBX-1090-resistant Staphylococcus aureus isolate d20B1 to MIC for Staphylococcus aureus NCTC 8325; type: functional; method in brief: as §3
[20] = Selectivity ratio of MIC for MBX-1090-resistant Staphylococcus aureus isolate d20C1 to MIC for Staphylococcus aureus NCTC 8325; type: functional; method in brief: as §3
[21] = tested on: Staphylococcus aureus; assay: Induction of mepA gene expression in Staphylococcus aureus NCTC 8325 at 0.8 ug/ml by RT-PCR analysis; type: functional, organism-based
Method in brief: (§4)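 NCTC 8325 diluted 1/200 in TSB and grown at 37 °C (250 rpm) to OD600 0.3. 5 ml aliquots exposed 3 h to compound or DMSO (2% final), triplicate cultures pooled. RNA was DNase-treated and 1 µg primed with random hexamers for cDNA, with a no-RT control. mepA signal normalized to rho, untreated set to 1. Mean of three experiments ± SD.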

[22] = tested on: Staphylococcus aureus; assay: Induction of mepR gene expression in Staphylococcus aureus NCTC 8325 at 0.8 ug/ml by RT-PCR analysis; type: functional, organism-based
[23] = tested on: Staphylococcus aureus; assay: Upregulation of mepR gene expression in MBX-1090-resistant Staphylococcus aureus isolate d20A1 at 0.8 ug/ml by RT-PCR analysis relative to wild type; type: functional
[24] = tested on: Staphylococcus aureus; assay: Upregulation of mepA gene expression in MBX-1090-resistant Staphylococcus aureus isolate d20A1 at 0.8 ug/ml by RT-PCR analysis relative to wild type; type: functional
[25] = tested on: Staphylococcus aureus; assay: Upregulation of mepB gene expression in MBX-1090-resistant Staphylococcus aureus isolate d20A1 at 0.8 ug/ml by RT-PCR analysis relative to wild type; type: functional
[26] = tested on: Staphylococcus aureus; assay: Upregulation of conventional hypothetical protein mRNA expression in MBX-1090-resistant Staphylococcus aureus isolate d20A1 at 0.8 ug/ml by RT-PCR analysis relative to wild type; type: functional
[27] = tested on: Staphylococcus aureus; assay: Downregulation of protein A gene expression in MBX-1090-resistant Staphylococcus aureus isolate d20A1 at 0.8 ug/ml by RT-PCR analysis relative to wild type; type: functional
[28] = tested on: Staphylococcus aureus; assay: Downregulation of ribH gene expression in MBX-1090-resistant Staphylococcus aureus isolate d20A1 at 0.8 ug/ml by RT-PCR analysis relative to wild type; type: functional
[29] = tested on: Staphylococcus aureus; assay: Downregulation of ribA gene expression in MBX-1090-resistant Staphylococcus aureus isolate d20A1 at 0.8 ug/ml by RT-PCR analysis relative to wild type; type: functional
[30] = tested on: Staphylococcus aureus; assay: Downregulation of ribE gene expression in MBX-1090-resistant Staphylococcus aureus isolate d20A1 at 0.8 ug/ml by RT-PCR analysis relative to wild type; type: functional
[31] = tested on: Staphylococcus aureus; assay: Downregulation of ribD gene expression in MBX-1090-resistant Staphylococcus aureus isolate d20A1 at 0.8 ug/ml by RT-PCR analysis relative to wild type; type: functional
[32] = tested on: Staphylococcus aureus; assay: microbe, parasite or virus in culture; conditions: isolate d20A1
[33] = tested on: Staphylococcus aureus; assay: Upregulation of mepA gene expression in MBX-1090-resistant Staphylococcus aureus isolate d20A1 at 50 ug/ml by RT-PCR analysis relative to wild type; type: functional
[34] = tested on: Staphylococcus aureus; assay: Upregulation of mepB gene expression in MBX-1090-resistant Staphylococcus aureus isolate d20A1 at 50 ug/ml by RT-PCR analysis relative to wild type; type: functional
[35] = tested on: Staphylococcus aureus; assay: Upregulation of conventional hypothetical protein mRNA expression in MBX-1090-resistant Staphylococcus aureus isolate d20A1 at 50 ug/ml by RT-PCR analysis relative to wild type; type: functional
[36] = tested on: Staphylococcus aureus; assay: Modulation of protein A gene expression in MBX-1090-resistant Staphylococcus aureus isolate d20A1 at 50 ug/ml by RT-PCR analysis relative to wild type; type: functional
[37] = tested on: Staphylococcus aureus; assay: Downregulation of ribH gene expression in MBX-1090-resistant Staphylococcus aureus isolate d20A1 at 50 ug/ml by RT-PCR analysis relative to wild type; type: functional
[38] = tested on: Staphylococcus aureus; assay: Downregulation of ribA gene expression in MBX-1090-resistant Staphylococcus aureus isolate d20A1 at 50 ug/ml by RT-PCR analysis relative to wild type; type: functional
[39] = tested on: Staphylococcus aureus; assay: Downregulation of ribE gene expression in MBX-1090-resistant Staphylococcus aureus isolate d20A1 at 50 ug/ml by RT-PCR analysis relative to wild type; type: functional
[40] = tested on: Staphylococcus aureus; assay: Downregulation of ribD gene expression in MBX-1090-resistant Staphylococcus aureus isolate d20A1 at 50 ug/ml by RT-PCR analysis relative to wild type; type: functional
[41] = tested on: Staphylococcus aureus; assay: Upregulation of mepR gene expression in MBX-1090-resistant Staphylococcus aureus isolate d20A1 at 50 ug/ml by RT-PCR analysis relative to wild type; type: functional
[42] = tested on: Staphylococcus aureus; assay: Selectivity ratio of MIC for Staphylococcus aureus NCTC 8325 harboring genetic deletion of mepRA gene and carrying expression vector pG154 with mepA gene in presence of anhydrous tetracycline to MIC for Staphylococcus aureus NCTC 8325 harboring genetic deletion of mepRA gene and carrying expression vector pG154 with mepA gene; type: functional
Method in brief: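 Ratio of the MIC with anhydrous tetracycline (100 ng/ml final, induces pG154-mepA) to the MIC without it. Both came from broth microdilution in cation-adjusted MHB with 2% DMSO and 1 × 10^4 cells per well, incubated at 37 °C for 16–20 h and read at 600 nm.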

[43] = tested on: Staphylococcus aureus; assay: Induction of mepA gene expression in Staphylococcus aureus NCTC 8325 at 0.5 ug/ml by RT-PCR analysis; type: functional, organism-based; method in brief: as §4
[44] = tested on: Staphylococcus aureus; assay: Induction of mepR gene expression in Staphylococcus aureus NCTC 8325 at 0.5 ug/ml by RT-PCR analysis; type: functional, organism-based

Compound	MIC [6] [µg/mL]	MIC [7] [µg/mL]	MIC [8] [µg/mL]	MIC [9] [µg/mL]	MIC [10] [µg/mL]	MIC [11] [µg/mL]	MIC [12] [µg/mL]	MIC [13] [µg/mL]	MIC [14] [µg/mL]	MIC [15] [µg/mL]	MIC [16] [µg/mL]	MIC [17] [µg/mL]	Selectivity ratio [18]	MIC [32] [µg/mL]	further results
C(=C\c1cc2ccc(C3=NCCN3)cc2[nH]1)/c1cc2ccc(C3=NCCN3)cc2[nH]1	1 (≈ 2.53 µM)	0.5	4 (≈ 10.1 µM)	1 (≈ 2.53 µM)	1 (≈ 2.53 µM)	1	1 (≈ 2.53 µM)	8	1 (≈ 2.53 µM)	1	1 (≈ 2.53 µM)	4	8	8 (≈ 20.3 µM)	pKa [1]: 9.6; MIC [2]: 1 µg/mL (≈ 2.53 µM); MIC [3]: 1 µg/mL (≈ 2.53 µM); MIC [4]: 8 µg/mL (≈ 20.3 µM); MIC [5]: 1 µg/mL (≈ 2.53 µM); Selectivity ratio [19]: 8; Selectivity ratio [20]: 8; Activity [21]: inactive; Activity [22]: inactive; fold change (FC) [23]: 1.7; fold change (FC) [24]: 2; fold change (FC) [25]: 1; fold change (FC) [26]: 15.3; fold change (FC) [27]: 3.1; fold change (FC) [28]: 1.9; fold change (FC) [29]: 3; fold change (FC) [30]: 2.6; fold change (FC) [31]: 1.4
Cn1cc(NC(=O)c2cc(NC(=O)c3cc(NC=O)cn3C)cn2C)cc1C(=O)NCCC(=N)N [STALLIMYCIN]	50 (≈ 104 µM)	50	100 (≈ 208 µM)	100 (≈ 208 µM)	50 (≈ 104 µM)	50	50 (≈ 104 µM)	50	50 (≈ 104 µM)	50	50 (≈ 104 µM)	50	4	200 (≈ 415 µM)	fold change (FC) [33]: 72.6; fold change (FC) [34]: 25.5; fold change (FC) [35]: 14.2; fold change (FC) [36]: 2; fold change (FC) [37]: 2.7; fold change (FC) [38]: 1.9; fold change (FC) [39]: 1.5; fold change (FC) [40]: 1.6; fold change (FC) [41]: 39.2
c1cc2cc(-c3ccc4cc(C5=NCCN5)[nH]c4c3)[nH]c2cc1C1=NCCN1	0.5 (≈ 1.36 µM)	0.25	1 (≈ 2.71 µM)	0.5 (≈ 1.36 µM)	0.5 (≈ 1.36 µM)	0.5	0.5 (≈ 1.36 µM)	4	0.5 (≈ 1.36 µM)	0.5	0.5 (≈ 1.36 µM)	1	4	2 (≈ 5.43 µM)	Selectivity ratio [42]: 2; Activity [43]: Active; Activity [44]: Active
